Experimental data published in ChEMBL document CHEMBL4196006, “Aryl thiosemicarbazones for the treatment of trypanosomatidic infections” (Eur J Med Chem, 2018).
Calls of active or inactive are those of the source. The calls are words filed in the database; no cut-off is given here.

Experiments:
Trypanosoma brucei [1] = assay: Potentiation of methotrexate-induced antitrypanosomal activity against Trypanosoma brucei Lister 427 bloodstream form at 10 uM after 72 hrs by resazurin dye-based assay relative to control; assay type: functional
hERG (KCNH2) = hERG (KCNH2) (Homo sapiens, UniProt Q12809); assay: Inhibition of human ERG at 10 uM incubated for 2 hrs by fluorescence polarisation assay relative to control
Leishmania infantum = assay: Antileishmanial activity against Leishmania infantum amastigote form assessed as parasite growth inhibition at 50 uM after 72 hrs by steady-Glo reagent based assay relative to control; assay type: functional; details: for inhibition of growth at 50 µM: read-out: GI
Method in brief: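 Intramacrophage L. infantum amastigotes in THP-1-derived macrophages, tested at 50 μM or in dose-response. Plates held 72 h at 37 °C, 5% CO2. Medium was replaced by PBS, macrophages lysed, and parasites read by Steady-Glo luminescence. High-content imaging gave host cell number, infection ratio (infected/total cells) and parasites per infected cell. Values are means of at least two independent experiments.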

CYP2D6 = CYP2D6 (Homo sapiens, UniProt P10635); assay: Inhibition of human microsomal CYP2D6 expressed in baculovirus infected BTI-TN-5B1-4 cells at 10 uM incubated for 30 mins by luciferase assay relative to control; assay type: ADME
Method in brief: (§1)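 CYP1A2, 2C9, 2C19, 2D6 and 3A4 in microsomes from baculovirus-infected insect cells, each with a P450-Glo luminogenic substrate. Inhibition read as loss of light; single-point at 10 μM, triplicate.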

[2] = Cytotoxicity against human THP1 cells assessed as viable cells at 100 uM after 72 hrs by MTT assay relative to control; assay type: cell-based, THP-1; details: read-out: Activity
Method in brief: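 THP-1-derived macrophages exposed to compounds for 72 h, tested at 100 μM or in dose-response; viability read by MTT colorimetric assay.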

Trypanosoma brucei [3] = assay: Antitrypanosomal activity against Trypanosoma brucei Lister 427 bloodstream form at 10 uM after 72 hrs by resazurin dye-based assay relative to control; assay type: functional
[4] = target: T1, Pteridine reductase, putative (Trypanosoma brucei) (UniProt Q581W1); assay: Inhibition of Trypanosoma brucei PTR1 at 50 uM using H2B as substrate in presence of NADPH by photometric analysis relative to control
T1 sequence (whole entry): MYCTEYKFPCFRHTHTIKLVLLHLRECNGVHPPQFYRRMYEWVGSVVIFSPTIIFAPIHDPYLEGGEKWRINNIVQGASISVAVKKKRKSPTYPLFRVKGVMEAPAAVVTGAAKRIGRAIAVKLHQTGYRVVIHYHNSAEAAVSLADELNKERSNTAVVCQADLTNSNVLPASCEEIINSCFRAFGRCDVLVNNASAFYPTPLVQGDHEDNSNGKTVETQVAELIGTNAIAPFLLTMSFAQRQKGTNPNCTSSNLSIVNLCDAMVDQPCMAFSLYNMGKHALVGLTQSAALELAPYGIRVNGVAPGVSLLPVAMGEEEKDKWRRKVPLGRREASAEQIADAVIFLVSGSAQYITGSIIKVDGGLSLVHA

Trypanosoma cruzi [5] = assay: Antitrypanosomal activity against Trypanosoma cruzi amastigote form infected in human U2OS cells assessed as parasite growth inhibition at 50 uM after 72 hrs relative to control; assay type: functional; details: read-out: GI
Method in brief: (§2)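 U2OS monolayers grown for 24 h, then infected with tissue-derived trypomastigotes of T. cruzi Y strain. Compounds were added 24 h after infection at 50 μM (single-point) or in dose-response, with 72 h exposure. Plates were fixed, stained and analysed by high-content imaging; activity was normalized to infected and non-infected controls. Means of at least two experiments; benznidazole as reference.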

[6] = Selectivity index, ratio of CC50 for human U2OS cells to EC50 for Trypanosoma cruzi amastigote form; assay type: toxicity; details: read-out: Ratio CC50/EC50
Method in brief: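 Selectivity index = CC50 in the human host or cytotoxicity cell line divided by parasite EC50.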

CYP2C9 = CYP2C9 (Homo sapiens, UniProt P11712); assay: Inhibition of human microsomal CYP2C9 expressed in baculovirus infected BTI-TN-5B1-4 cells at 10 uM incubated for 30 mins by luciferase assay relative to control; assay type: ADME; method in brief: as §1
CYP3A4 = CYP3A4 (Homo sapiens, UniProt P08684); assay: Inhibition of human microsomal CYP3A4 expressed in baculovirus infected BTI-TN-5B1-4 cells at 10 uM incubated for 30 mins by luciferase assay relative to control; assay type: ADME; method in brief: as §1
[7] = Cytotoxicity against human 786-O cells assessed as inhibition of mitochondrial viability at 10 uM after 6 hrs by CMXRos staining based assay relative to control; assay type: cell-based, 786-0; details: read-out: INH
Method in brief: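 Mitochondrial toxicity monitored by MitoTracker Red CMXRos uptake and high-content imaging; compound at 10 μM, triplicate.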

[8] = target: T2, Pteridine reductase 1 (Leishmania major) (UniProt Q01782); assay: Inhibition of Leishmania major PTR1 at 50 uM using H2B as substrate in presence of NADPH by photometric analysis relative to control
T2 sequence (whole entry): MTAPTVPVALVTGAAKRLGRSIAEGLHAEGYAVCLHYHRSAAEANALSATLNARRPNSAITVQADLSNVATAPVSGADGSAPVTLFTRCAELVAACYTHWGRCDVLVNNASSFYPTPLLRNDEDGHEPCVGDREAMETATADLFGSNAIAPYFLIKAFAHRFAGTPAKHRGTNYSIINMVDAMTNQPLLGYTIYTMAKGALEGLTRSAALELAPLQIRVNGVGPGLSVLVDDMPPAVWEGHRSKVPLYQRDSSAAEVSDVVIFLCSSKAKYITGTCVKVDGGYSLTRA

[9] = Cytotoxicity against human WI38 cells assessed as growth inhibition at 10 uM after 48 hrs by CellTiter-Glo assay relative to control; values are per cent of control; details: WI38 cells
Trypanosoma brucei [10] = assay: Antitrypanosomal activity against Trypanosoma brucei Lister 427 bloodstream form assessed as parasite growth inhibition at 50 uM after 72 hrs by SYBR Green assay relative to control; assay type: functional; details: for inhibition of growth at 50 µM: Lister 427, 72 h, read-out: GI
Trypanosoma brucei [11] = assay: Potentiation of methotrexate-induced antitrypanosomal activity against Trypanosoma brucei Lister 427 bloodstream form at 10 uM after 72 hrs by resazurin dye-based assay; assay type: functional
[12] = Cytotoxicity against human U2OS cells assessed as decrease in viable cells after 72 hrs by cell number count in anti-T. cruzi high content imaging assay; details: U2OS cells
[13] = Cytotoxicity against human A549 cells assessed as growth inhibition at 10 uM after 48 hrs by CellTiter-Glo assay relative to control; values are per cent of control; details: A549 cells
[14] = Cytotoxicity against human U2OS cells assessed as viable cells at 50 uM after 72 hrs by MTT assay relative to control; assay type: cell-based; details: read-out: Activity
CYP2C19 = CYP2C19 (Homo sapiens, UniProt P33261); assay: Inhibition of human microsomal CYP2C19 expressed in baculovirus infected BTI-TN-5B1-4 cells at 10 uM incubated for 30 mins by luciferase assay relative to control; assay type: ADME; method in brief: as §1
Aurora kinase B = Aurora kinase B (Homo sapiens, UniProt Q96GD4); assay: Inhibition of recombinant full-length human aurora B kinase expressed in baculovirus system at 10 uM using MBP as substrate incubated for 45 mins by ADP-glo kinase assay; details: probe MBP
Method in brief: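 Aurora B activity measured as ADP formation via coupled luciferase ADP-Glo luminescence; single-point at 10 μM, triplicate.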

Trypanosoma cruzi [15] = assay: Antitrypanosomal activity against Trypanosoma cruzi amastigote form infected in human U2OS cells assessed as parasite growth inhibition after 72 hrs; assay type: functional, organism-based; method in brief: as §2
CYP1A2 = target: T3, CYP1A2 (Homo sapiens, UniProt P05177); assay: Inhibition of human microsomal CYP1A2 expressed in baculovirus infected BTI-TN-5B1-4 cells at 10 uM incubated for 30 mins by luciferase assay relative to control; assay type: ADME; method in brief: as §1
T3 sequence (P05177 whole entry): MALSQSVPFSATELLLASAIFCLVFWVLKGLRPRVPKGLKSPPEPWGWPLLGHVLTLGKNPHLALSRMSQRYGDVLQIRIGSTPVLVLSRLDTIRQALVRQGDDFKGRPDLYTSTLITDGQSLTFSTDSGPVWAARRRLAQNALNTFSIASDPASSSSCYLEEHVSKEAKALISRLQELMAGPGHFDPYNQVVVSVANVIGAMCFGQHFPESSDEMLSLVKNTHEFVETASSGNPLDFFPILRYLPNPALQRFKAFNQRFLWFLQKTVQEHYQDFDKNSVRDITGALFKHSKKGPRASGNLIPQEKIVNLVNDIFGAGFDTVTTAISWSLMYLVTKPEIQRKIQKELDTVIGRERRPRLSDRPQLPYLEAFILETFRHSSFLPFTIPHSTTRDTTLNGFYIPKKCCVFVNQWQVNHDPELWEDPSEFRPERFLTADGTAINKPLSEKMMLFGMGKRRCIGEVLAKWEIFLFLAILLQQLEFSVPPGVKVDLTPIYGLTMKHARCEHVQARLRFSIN

Trypanosoma brucei [16] = assay: Antitrypanosomal activity against Trypanosoma brucei Lister 427 bloodstream form after 72 hrs by SYBR Green assay; assay type: functional, organism-based; details: Lister 427, 72 h

Chain of Aurora kinase B (Q96GD4 whole entry): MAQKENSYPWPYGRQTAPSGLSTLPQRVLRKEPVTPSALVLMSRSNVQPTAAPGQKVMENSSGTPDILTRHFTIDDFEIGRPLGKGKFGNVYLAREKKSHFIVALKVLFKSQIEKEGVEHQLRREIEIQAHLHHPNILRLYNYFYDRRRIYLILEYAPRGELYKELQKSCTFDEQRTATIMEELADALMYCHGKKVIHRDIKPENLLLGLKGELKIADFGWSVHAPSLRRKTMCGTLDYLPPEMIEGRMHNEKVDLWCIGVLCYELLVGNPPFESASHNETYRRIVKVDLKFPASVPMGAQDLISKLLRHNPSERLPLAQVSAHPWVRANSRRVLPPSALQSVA
Chain of CYP2C19 (P33261 whole entry): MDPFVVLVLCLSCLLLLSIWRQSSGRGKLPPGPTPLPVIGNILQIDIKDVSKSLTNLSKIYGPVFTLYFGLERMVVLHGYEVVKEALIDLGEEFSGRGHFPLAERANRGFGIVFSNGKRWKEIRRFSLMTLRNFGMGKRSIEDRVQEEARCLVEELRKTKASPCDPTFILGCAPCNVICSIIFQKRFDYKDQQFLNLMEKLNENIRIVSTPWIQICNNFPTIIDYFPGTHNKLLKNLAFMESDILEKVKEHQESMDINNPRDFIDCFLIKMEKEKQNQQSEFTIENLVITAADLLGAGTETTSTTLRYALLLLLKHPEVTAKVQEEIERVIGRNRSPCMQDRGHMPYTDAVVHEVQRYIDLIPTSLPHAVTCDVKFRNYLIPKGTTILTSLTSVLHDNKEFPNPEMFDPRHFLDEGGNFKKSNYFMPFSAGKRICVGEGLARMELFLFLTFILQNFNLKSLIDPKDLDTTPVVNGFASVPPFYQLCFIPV
Chain of CYP2D6 (P10635 whole entry): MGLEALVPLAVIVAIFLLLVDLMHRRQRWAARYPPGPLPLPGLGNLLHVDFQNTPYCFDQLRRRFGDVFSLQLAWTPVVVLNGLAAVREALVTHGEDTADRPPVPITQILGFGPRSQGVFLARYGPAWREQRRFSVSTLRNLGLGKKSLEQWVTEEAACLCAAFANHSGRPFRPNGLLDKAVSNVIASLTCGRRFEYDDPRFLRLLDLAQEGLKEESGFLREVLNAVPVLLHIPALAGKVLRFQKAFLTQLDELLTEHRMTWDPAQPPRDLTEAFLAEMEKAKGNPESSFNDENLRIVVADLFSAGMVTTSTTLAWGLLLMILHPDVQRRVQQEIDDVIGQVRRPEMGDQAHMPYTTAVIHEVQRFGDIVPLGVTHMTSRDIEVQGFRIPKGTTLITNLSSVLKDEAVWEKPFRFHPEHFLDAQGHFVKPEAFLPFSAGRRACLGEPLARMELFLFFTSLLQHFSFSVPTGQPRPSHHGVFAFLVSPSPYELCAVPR
Chain of CYP3A4 (P08684 whole entry): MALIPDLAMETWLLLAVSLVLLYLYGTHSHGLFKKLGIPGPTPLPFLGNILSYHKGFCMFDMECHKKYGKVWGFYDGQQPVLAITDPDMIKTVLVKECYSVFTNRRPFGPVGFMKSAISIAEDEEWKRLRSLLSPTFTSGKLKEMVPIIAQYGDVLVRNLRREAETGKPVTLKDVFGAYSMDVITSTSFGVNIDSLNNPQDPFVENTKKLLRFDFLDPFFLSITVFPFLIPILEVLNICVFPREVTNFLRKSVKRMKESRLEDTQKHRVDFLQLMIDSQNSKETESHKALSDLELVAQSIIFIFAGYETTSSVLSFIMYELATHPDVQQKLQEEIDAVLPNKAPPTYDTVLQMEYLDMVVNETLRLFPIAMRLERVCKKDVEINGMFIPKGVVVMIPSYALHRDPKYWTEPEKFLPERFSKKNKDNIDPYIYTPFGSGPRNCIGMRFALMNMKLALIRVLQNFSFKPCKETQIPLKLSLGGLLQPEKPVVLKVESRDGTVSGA
Chain of hERG (KCNH2) (Q12809 whole entry): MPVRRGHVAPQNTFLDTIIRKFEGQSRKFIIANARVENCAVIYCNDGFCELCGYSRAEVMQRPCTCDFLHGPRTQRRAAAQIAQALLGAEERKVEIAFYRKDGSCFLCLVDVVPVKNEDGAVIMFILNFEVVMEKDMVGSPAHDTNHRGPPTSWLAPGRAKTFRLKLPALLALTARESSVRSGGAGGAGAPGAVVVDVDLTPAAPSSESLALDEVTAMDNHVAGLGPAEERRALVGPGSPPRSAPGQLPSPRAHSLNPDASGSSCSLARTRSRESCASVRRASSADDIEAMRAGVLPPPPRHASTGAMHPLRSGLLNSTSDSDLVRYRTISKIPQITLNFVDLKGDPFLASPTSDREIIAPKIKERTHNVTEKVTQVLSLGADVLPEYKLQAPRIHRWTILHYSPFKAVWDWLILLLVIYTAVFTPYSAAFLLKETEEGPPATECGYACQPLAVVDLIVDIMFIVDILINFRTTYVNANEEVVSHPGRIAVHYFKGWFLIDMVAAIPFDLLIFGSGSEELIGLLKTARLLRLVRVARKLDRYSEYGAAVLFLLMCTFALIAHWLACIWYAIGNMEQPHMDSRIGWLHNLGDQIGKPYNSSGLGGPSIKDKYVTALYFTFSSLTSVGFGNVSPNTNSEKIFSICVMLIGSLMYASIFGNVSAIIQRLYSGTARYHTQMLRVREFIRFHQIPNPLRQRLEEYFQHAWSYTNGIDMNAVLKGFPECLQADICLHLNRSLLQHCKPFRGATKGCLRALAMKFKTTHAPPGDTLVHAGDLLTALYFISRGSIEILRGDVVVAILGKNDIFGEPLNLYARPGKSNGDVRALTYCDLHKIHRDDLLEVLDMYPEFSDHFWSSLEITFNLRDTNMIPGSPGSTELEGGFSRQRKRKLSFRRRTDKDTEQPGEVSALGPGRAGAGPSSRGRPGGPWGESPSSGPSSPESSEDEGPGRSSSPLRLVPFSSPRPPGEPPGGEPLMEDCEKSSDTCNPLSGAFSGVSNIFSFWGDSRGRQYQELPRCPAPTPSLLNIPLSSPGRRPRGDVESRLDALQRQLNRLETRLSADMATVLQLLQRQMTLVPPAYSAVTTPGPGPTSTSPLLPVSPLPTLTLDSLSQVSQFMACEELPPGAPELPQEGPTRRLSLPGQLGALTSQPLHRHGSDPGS
Chain of CYP2C9 (P11712 whole entry): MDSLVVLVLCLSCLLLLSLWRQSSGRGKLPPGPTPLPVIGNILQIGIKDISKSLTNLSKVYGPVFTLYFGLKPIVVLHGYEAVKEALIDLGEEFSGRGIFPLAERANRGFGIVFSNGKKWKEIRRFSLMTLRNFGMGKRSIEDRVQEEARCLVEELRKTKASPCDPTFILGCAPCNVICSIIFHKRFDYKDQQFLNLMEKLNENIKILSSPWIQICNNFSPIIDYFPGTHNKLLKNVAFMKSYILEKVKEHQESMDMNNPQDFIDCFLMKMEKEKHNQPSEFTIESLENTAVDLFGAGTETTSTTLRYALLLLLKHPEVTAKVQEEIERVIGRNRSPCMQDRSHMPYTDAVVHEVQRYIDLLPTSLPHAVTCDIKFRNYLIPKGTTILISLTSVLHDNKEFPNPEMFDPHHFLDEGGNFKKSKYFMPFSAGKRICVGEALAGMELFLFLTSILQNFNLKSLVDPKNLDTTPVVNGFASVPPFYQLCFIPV

Row | inhibition at 0.5 h, 10 µM (CYP2D6) | inhibition [4] | inhibition at 0.5 h, 10 µM (CYP2C9) | inhibition at 0.5 h, 10 µM (CYP3A4) | inhibition [8] | inhibition at 0.5 h, 10 µM (CYP2C19) | inhibition at 0.75 h, 10 µM (Aurora kinase B) | inhibition at 0.5 h, 10 µM (CYP1A2) | SMILES | Activity (Trypanosoma brucei [1]) | inhibition at 2 h, 10 µM (hERG (KCNH2)) | inhibition of growth at 50 µM (Leishmania infantum) | viability at 72 h, 100 µM [2] | Activity (Trypanosoma brucei [3]) | inhibition of growth at 50 µM (Trypanosoma cruzi [5]) | selectivity ratio [6] | cytotoxicity at 6 h, 10 µM [7] | cell growth (% of control) at 48 h, 10 µM [9] | PF (Trypanosoma brucei [11]) | cell growth (% of control) at 48 h, 10 µM [13] | viability at 72 h, 50 µM [14] | further results
1 | -43.1% | 3.99% | -12.2% | -12.2% | 14.8% | -43.2% | -8.76% | -0.31% | NC(=S)N/N=C/c1ccco1 | 24% | -7.97% | 26.9% | 92.9% | 3.33% | 93.6% | > 1 | -4.4% | 106% | 0.87 | 124% | 112% | growth inhibition (GI) (Trypanosoma brucei [10]): inactive; CC50 at 72 h [12]: > 44 µM; EC50 (Trypanosoma cruzi [15]): 1.87 µM
2 | -14.4% | 14.9% | -7.51% | -19.8% | 18.4% | -35.9% | -16.2% | 66.6% | N/C(S)=N/N=C/c1cccc(Br)c1 | 61.17% | 10.7% |  | 79.3% | 0.83% | 90.8% | > 1 | 0.71% | 120% | 2.44 | 130% | 57.3% | growth inhibition (GI) (Leishmania infantum): inactive; inhibition of growth at 50 µM (Trypanosoma brucei [10]): 44.1%; CC50 at 72 h [12]: > 44 µM; EC50 (Trypanosoma cruzi [15]): 2.29 µM
3 | -18.9% | 13.7% | -6.44% | -4.38% | 7.6% | -20.6% | 6.53% | 18.6% | NC(=S)N/N=C/c1ccccc1O | 62.5% | 4.46% | 24.1% | 54.7% | 17.83% | 86.1% |  | -1.49% | 108% | 1.49 | 117% | 58% | inhibition of growth at 50 µM (Trypanosoma brucei [10]): 97.9%; EC50 (Trypanosoma brucei [16]): 31.5 µM
4 | 26.8% | inactive | 98.4% | -16.1% | 3.57% | 32.1% | -35.7% | 76.6% | NC(=S)N/N=C/c1ccc(-c2ccccc2)cc1 | 80.67% | 38.5% |  | 46.4% | 19.33% | 95.2% | > 1 | 16.1% | 104% | 1.85 | 138% | 116% | growth inhibition (GI) (Leishmania infantum): inactive; growth inhibition (GI) (Trypanosoma brucei [10]): inactive; CC50 at 72 h [12]: > 44 µM; EC50 (Trypanosoma cruzi [15]): 4.17 µM
5 | 2.28% | 11.2% | 3.32% | -13.5% | 12.2% | -34.6% | 0.46% | 25.2% | NC(=S)N/N=C/c1ccc2ncccc2c1 | 91.17% | -13.2% | 36% | 63.7% | 3.83% | 53.8% |  | -6.48% | 143% | 3.25 | 145% | 72.5% | inhibition of growth at 50 µM (Trypanosoma brucei [10]): 84.2%; EC50 (Trypanosoma brucei [16]): 34.4 µM
6 | -16.9% | 3.76% | -3.66% | 8.17% | 7.99% | -38.4% | -9.68% | 11.6% | N/C(S)=N/N=C/c1ccc([N+](=O)[O-])cc1 | 36.33% | 4.43% | 19% | 75.6% | 8.17% | 40.1% |  | 0.08% | 122% | 1.12 | 128% | 85.6% | growth inhibition (GI) (Trypanosoma brucei [10]): inactive
